According to ChEMBL document CHEMBL4425163, “Structure elucidation of anti-methicillin resistant Staphylococcus aureus (MRSA) flavonoids from balsam poplar buds” (Bioorg Med Chem, 2016):
Values after ≈ are worked out from the molar mass of the structure shown.

Assays:
Staphylococcus aureus [1] = assay: Antibacterial activity against methicillin resistant Staphylococcus aureus clinical isolate 8 incubated […] by microdilution resazurin assay; format: functional
Staphylococcus aureus [2] = assay: Antibacterial activity against methicillin resistant Staphylococcus aureus clinical isolate 1 incubated […] by microdilution resazurin assay; format: functional
Staphylococcus aureus [3] = assay: Antibacterial activity against methicillin resistant Staphylococcus aureus clinical isolate 3 incubated for 7 to 14 days by microdilution resazurin assay
[4] = Cytotoxicity against human WS1 cells by resazurin reduction assay; format: cell-based
How it was run: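 WS1 human fibroblast line; resazurin reduction test, slightly modified from an earlier method. Etoposide served as positive control.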

Staphylococcus aureus [5] = assay: Antibacterial activity against methicillin resistant Staphylococcus aureus clinical isolate 9 incubated […] by microdilution resazurin assay; format: functional; settings: Staphylococcus aureus, isolate 9; read-out: MIC
Staphylococcus aureus [6] = assay: Antibacterial activity against methicillin resistant Staphylococcus aureus clinical isolate 6 incubated […] by microdilution resazurin assay; format: functional
Staphylococcus aureus [7] = assay: Antibacterial activity against methicillin resistant Staphylococcus aureus clinical isolate 2 incubated […] by microdilution resazurin assay; format: functional
Staphylococcus aureus [8] = assay: Antibacterial activity against Staphylococcus aureus ATCC 25923 incubated […] by microdilution resazurin assay; format: functional
Staphylococcus aureus [9] = assay: Antibacterial activity against methicillin resistant Staphylococcus aureus clinical isolate 10 incubated […] by microdilution resazurin assay; format: functional; settings: Staphylococcus aureus, isolate 10; read-out: MIC
Staphylococcus aureus [10] = assay: Antibacterial activity against methicillin resistant Staphylococcus aureus clinical isolate 7 incubated […] by microdilution resazurin assay; format: functional; settings: Staphylococcus aureus, isolate 7; read-out: MIC
Staphylococcus aureus [11] = assay: Antibacterial activity against methicillin resistant Staphylococcus aureus clinical isolate 5 incubated […] by microdilution resazurin assay; format: functional
Staphylococcus aureus [12] = assay: Antibacterial activity against methicillin resistant Staphylococcus aureus clinical isolate 4 incubated for 7 to 14 days by microdilution resazurin assay
[13] = Staphylococcus aureus, isolate 8, read-out: MIC
[14] = Staphylococcus aureus, isolate 1, read-out: MIC
[15] = Staphylococcus aureus, isolate 6, read-out: MIC
[16] = Staphylococcus aureus, isolate 2, read-out: MIC
[17] = Staphylococcus aureus, ATCC 25923, read-out: MIC
[18] = Staphylococcus aureus, isolate 5, read-out: MIC

SMILES: COc1cc(O)c(C(=O)CCc2ccc(O)cc2)c2c1CCC(c1ccc(O)cc1)O2 (stereo not drawn)
- MIC (Staphylococcus aureus [1]; [13]): > 50 µM
- MIC (Staphylococcus aureus [2]; [14]): > 50 µM
- MIC (Staphylococcus aureus [3]): > 50 µM
- IC50 ([4]; Homo sapiens, WS1): > 10 µM
- MIC (Staphylococcus aureus [5]): > 50 µM
- MIC (Staphylococcus aureus [6]; [15]): 50 µM (≈ 21 µg/mL)
- MIC (Staphylococcus aureus [7]; [16]): 50 µM (≈ 21 µg/mL)
- MIC (Staphylococcus aureus [8]; [17]): > 50 µM
- MIC (Staphylococcus aureus [9]): > 50 µM
- MIC (Staphylococcus aureus [10]): 50 µM (≈ 21 µg/mL)
- MIC (Staphylococcus aureus [11]; [18]): > 50 µM
- MIC (Staphylococcus aureus [12]): > 50 µM

SMILES: COc1ccc(CCC(=O)c2c(O)cc(O)c(C(c3ccc(O)cc3)C(C/C=C/c3ccc(O)cc3)COC(=O)/C=C/c3ccccc3)c2O)cc1 (racemic)
- MIC (Staphylococcus aureus [1]; [13]): > 50 µM
- MIC (Staphylococcus aureus [2]; [14]): > 50 µM
- MIC (Staphylococcus aureus [3]): > 50 µM
- IC50 ([4]; Homo sapiens, WS1): > 10 µM
- MIC (Staphylococcus aureus [5]): > 50 µM
- MIC (Staphylococcus aureus [6]; [15]): > 50 µM
- MIC (Staphylococcus aureus [7]; [16]): > 50 µM
- MIC (Staphylococcus aureus [8]; [17]): 25 µM (≈ 17.5 µg/mL)
- MIC (Staphylococcus aureus [9]): > 50 µM
- MIC (Staphylococcus aureus [10]): > 50 µM
- MIC (Staphylococcus aureus [11]; [18]): > 50 µM
- MIC (Staphylococcus aureus [12]): > 50 µM

SMILES: COc1ccc(CCC(=O)c2c(O)cc(O)c3c2O[C@@H](c2ccc(O)cc2)CC3)cc1
- MIC (Staphylococcus aureus [1]; [13]): 13 µM (≈ 5.47 µg/mL)
- MIC (Staphylococcus aureus [2]; [14]): 13 µM (≈ 5.47 µg/mL)
- MIC (Staphylococcus aureus [3]): 13 µM (≈ 5.47 µg/mL)
- IC50 ([4]; Homo sapiens, WS1): > 10 µM
- MIC (Staphylococcus aureus [5]): 13 µM (≈ 5.47 µg/mL)
- MIC (Staphylococcus aureus [6]; [15]): 25 µM (≈ 10.5 µg/mL)
- MIC (Staphylococcus aureus [7]; [16]): 13 µM (≈ 5.47 µg/mL)
- MIC (Staphylococcus aureus [8]; [17]): 25 µM (≈ 10.5 µg/mL)
- MIC (Staphylococcus aureus [9]): 25 µM (≈ 10.5 µg/mL)
- MIC (Staphylococcus aureus [10]): 13 µM (≈ 5.47 µg/mL)
- MIC (Staphylococcus aureus [11]; [18]): 13 µM (≈ 5.47 µg/mL)
- MIC (Staphylococcus aureus [12]): 25 µM (≈ 10.5 µg/mL)

SMILES: COc1ccc(CCC(=O)c2c(O)c3c(c4c2O[C@@H](c2ccc(O)cc2)[C@H](C/C=C/c2ccc(O)cc2)C4)O[C@@H](c2ccc(O)cc2)[C@H](O)C3)cc1 (racemic)
- MIC (Staphylococcus aureus [1]; [13]): 25 µM (≈ 17.5 µg/mL)
- MIC (Staphylococcus aureus [2]; [14]): 25 µM (≈ 17.5 µg/mL)
- MIC (Staphylococcus aureus [3]): 25 µM (≈ 17.5 µg/mL)
- IC50 ([4]; Homo sapiens, WS1): > 10 µM
- MIC (Staphylococcus aureus [5]): 25 µM (≈ 17.5 µg/mL)
- MIC (Staphylococcus aureus [6]; [15]): 50 µM (≈ 35 µg/mL)
- MIC (Staphylococcus aureus [7]; [16]): 25 µM (≈ 17.5 µg/mL)
- MIC (Staphylococcus aureus [8]; [17]): 50 µM (≈ 35 µg/mL)
- MIC (Staphylococcus aureus [9]): 25 µM (≈ 17.5 µg/mL)
- MIC (Staphylococcus aureus [10]): 25 µM (≈ 17.5 µg/mL)
- MIC (Staphylococcus aureus [11]; [18]): 13 µM (≈ 9.11 µg/mL)
- MIC (Staphylococcus aureus [12]): 50 µM (≈ 35 µg/mL)

SMILES: O=C(CCc1ccccc1)c1c(O)cc(O)c2c1OC(c1ccc(O)cc1)C(O)C2 (stereo in doubt; (-)-15)
- MIC (Staphylococcus aureus [1]; [13]): 50 µM (≈ 20.3 µg/mL)
- MIC (Staphylococcus aureus [2]; [14]): 50 µM (≈ 20.3 µg/mL)
- MIC (Staphylococcus aureus [3]): 50 µM (≈ 20.3 µg/mL)
- IC50 ([4]; Homo sapiens, WS1): > 10 µM
- MIC (Staphylococcus aureus [5]): 50 µM (≈ 20.3 µg/mL)
- MIC (Staphylococcus aureus [6]; [15]): 50 µM (≈ 20.3 µg/mL)
- MIC (Staphylococcus aureus [7]; [16]): 25 µM (≈ 10.2 µg/mL)
- MIC (Staphylococcus aureus [9]): 25 µM (≈ 10.2 µg/mL)
- MIC (Staphylococcus aureus [10]): 25 µM (≈ 10.2 µg/mL)
- MIC (Staphylococcus aureus [11]; [18]): 25 µM (≈ 10.2 µg/mL)
- MIC (Staphylococcus aureus [12]): 50 µM (≈ 20.3 µg/mL)

SMILES: O=C(CCc1ccccc1)c1c(O)cc(O)c2c1OC(c1ccc(O)cc1)CC2 (single isomer, unassigned; (+))
- MIC (Staphylococcus aureus [1]): 13 µM (≈ 5.08 µg/mL)
- MIC (Staphylococcus aureus [2]): 13 µM (≈ 5.08 µg/mL)
- MIC (Staphylococcus aureus [6]): 25 µM (≈ 9.76 µg/mL)
- MIC (Staphylococcus aureus [7]): 13 µM (≈ 5.08 µg/mL)
- MIC (Staphylococcus aureus [8]; [17]): 6 µM (≈ 2.34 µg/mL)

SMILES: O=C(CCc1ccccc1)c1c(O)c2c(c3c1OC(c1ccc(O)cc1)C(C/C=C/c1ccc(O)cc1)C3)OC(c1ccc(O)cc1)C(C/C=C/c1ccc(O)cc1)C2 (racemic; form 1)
- MIC (Staphylococcus aureus [1]; [13]): > 50 µM
- MIC (Staphylococcus aureus [2]; [14]): > 50 µM
- MIC (Staphylococcus aureus [3]): > 50 µM
- IC50 [4]: 2.3 µM
- MIC (Staphylococcus aureus [5]): > 50 µM
- MIC (Staphylococcus aureus [6]; [15]): > 50 µM
- MIC (Staphylococcus aureus [7]; [16]): > 50 µM
- MIC (Staphylococcus aureus [9]): > 50 µM
- MIC (Staphylococcus aureus [10]): > 50 µM
- MIC (Staphylococcus aureus [11]; [18]): > 50 µM
- MIC (Staphylococcus aureus [12]): > 50 µM

SMILES: O=C(CCc1ccccc1)c1c(O)c2c(c3c1OC(c1ccc(O)cc1)C(C/C=C/c1ccc(O)cc1)C3)OC(c1ccc(O)cc1)C(C/C=C/c1ccc(O)cc1)C2 (racemic; form 2)
- IC50 [4]: > 10 µM
- MIC (Staphylococcus aureus [8]; [17]): > 50 µM

SMILES: O=C(CCc1ccc(O)cc1)c1c(O)cc(O)c2c1O[C@H](c1ccc(O)cc1)[C@@H](C/C=C/c1ccc(O)cc1)C2
- MIC (Staphylococcus aureus [1]; [13]): 3 µM (≈ 1.62 µg/mL)
- MIC (Staphylococcus aureus [2]; [14]): 3 µM (≈ 1.62 µg/mL)
- MIC (Staphylococcus aureus [3]): 3 µM (≈ 1.62 µg/mL)
- IC50 ([4]; Homo sapiens, WS1): > 10 µM
- MIC (Staphylococcus aureus [5]): 3 µM (≈ 1.62 µg/mL)
- MIC (Staphylococcus aureus [6]; [15]): 3 µM (≈ 1.62 µg/mL)
- MIC (Staphylococcus aureus [7]; [16]): 3 µM (≈ 1.62 µg/mL)
- MIC (Staphylococcus aureus [8]; [17]): 6 µM (≈ 3.23 µg/mL)
- MIC (Staphylococcus aureus [9]): 3 µM (≈ 1.62 µg/mL)
- MIC (Staphylococcus aureus [10]): 3 µM (≈ 1.62 µg/mL)
- MIC (Staphylococcus aureus [11]; [18]): 3 µM (≈ 1.62 µg/mL)
- MIC (Staphylococcus aureus [12]): 3 µM (≈ 1.62 µg/mL)

SMILES: COc1ccc(CCC(=O)c2c(O)cc(O)c3c2OC(c2ccc(O)cc2)C(O)C3)cc1 (stereo in doubt; (-)-16)
- MIC (Staphylococcus aureus [1]; [13]): > 50 µM
- MIC (Staphylococcus aureus [2]; [14]): 50 µM (≈ 21.8 µg/mL)
- MIC (Staphylococcus aureus [3]): 25 µM (≈ 10.9 µg/mL)
- IC50 ([4]; Homo sapiens, WS1): > 10 µM
- MIC (Staphylococcus aureus [5]): 50 µM (≈ 21.8 µg/mL)
- MIC (Staphylococcus aureus [6]; [15]): 50 µM (≈ 21.8 µg/mL)
- MIC (Staphylococcus aureus [7]; [16]): 25 µM (≈ 10.9 µg/mL)
- MIC (Staphylococcus aureus [9]): 25 µM (≈ 10.9 µg/mL)
- MIC (Staphylococcus aureus [10]): 25 µM (≈ 10.9 µg/mL)
- MIC (Staphylococcus aureus [11]): 13 µM (≈ 5.67 µg/mL)

SMILES: COc1ccc(CCC(=O)c2c(O)cc(O)c3c2O[C@H](c2ccc(O)cc2)CC3)cc1
- MIC (Staphylococcus aureus [1]; [13]): > 50 µM
- MIC (Staphylococcus aureus [2]; [14]): > 50 µM
- MIC (Staphylococcus aureus [3]): > 50 µM
- IC50 ([4]; Homo sapiens, WS1): > 10 µM
- MIC (Staphylococcus aureus [5]): > 50 µM
- MIC (Staphylococcus aureus [6]; [15]): > 50 µM
- MIC (Staphylococcus aureus [7]; [16]): > 50 µM
- MIC (Staphylococcus aureus [8]; [17]): > 50 µM
- MIC (Staphylococcus aureus [9]): > 50 µM
- MIC (Staphylococcus aureus [10]): > 50 µM
- MIC (Staphylococcus aureus [11]; [18]): > 50 µM
- MIC (Staphylococcus aureus [12]): > 50 µM

SMILES: O=C(CCc1ccccc1)c1c(O)cc2c(c1O)CC(O)C(c1ccc(O)cc1)O2 (stereo in doubt; (-)-17)
- MIC (Staphylococcus aureus [1]; [13]): > 50 µM
- MIC (Staphylococcus aureus [2]; [14]): 50 µM (≈ 20.3 µg/mL)
- MIC (Staphylococcus aureus [3]): 50 µM (≈ 20.3 µg/mL)
- IC50 ([4]; Homo sapiens, WS1): > 10 µM
- MIC (Staphylococcus aureus [5]): > 50 µM
- MIC (Staphylococcus aureus [6]; [15]): 50 µM (≈ 20.3 µg/mL)
- MIC (Staphylococcus aureus [7]; [16]): 50 µM (≈ 20.3 µg/mL)
- MIC (Staphylococcus aureus [8]): 25 µM (≈ 10.2 µg/mL)
- MIC (Staphylococcus aureus [9]): 50 µM (≈ 20.3 µg/mL)
- MIC (Staphylococcus aureus [10]): 25 µM (≈ 10.2 µg/mL)
- MIC (Staphylococcus aureus [11]; [18]): 50 µM (≈ 20.3 µg/mL)
- MIC (Staphylococcus aureus [12]): 50 µM (≈ 20.3 µg/mL)
